Measured values as given in ChEMBL document CHEMBL4145568, “Antiplasmodial Diterpenoids and a Benzotropolone from Petradoria pumila” (J Nat Prod, 2018).

Experiments:
Plasmodium falciparum = test: Antimalarial activity against Plasmodium falciparum Dd2 ring stage parasite assessed as decrease in parasite viability after 72 hrs by SYBR green 1 dye based assay; type: functional, organism-based
In short: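 Ring-stage cultures at 1% hematocrit and 1% parasitemia grown 72 h at 37 °C under 5% CO2, 5% O2, 90% N2 with increasing drug concentrations. Viability read by SYBR Green I DNA quantitation. IC50 from nonlinear regression, mean of three independent determinations each in duplicate, ± SEM.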

A2780 = test: Cytotoxicity against human A2780 cells assessed as inhibition of cell growth after 2 days by Alamar blue assay; type: functional, cell-based; conditions: A2780, 48 h
[1] = Plasmodium falciparum, Dd2, 72 h, read-out: IC50

| SMILES | IC50 (Plasmodium falciparum; [1]) | IC50 (A2780) | IC50 (Plasmodium falciparum) |
| --- | --- | --- | --- |
| C=C[C@](C)(O)[C@@H]1C[C@@H]2[C@@]3(C)C(=O)CCC(C)(C)[C@@H]3CC[C@@]2(C)O1 | > 20 µM | > 50 µM |  |
| C=C[C@](C)(O)[C@@H]1C[C@@H]2[C@@]3(C)[C@@H](O)CCC(C)(C)[C@@H]3CC[C@@]2(C)O1 | > 20 µM | > 50 µM |  |
| COc1cc([C@@H]2Oc3c(OC)cc(/C=C/COC(C)=O)cc3[C@H]2COC(C)=O)ccc1O |  |  | Not Active |
| C=C[C@@](C)(OC(C)=O)[C@@H]1C[C@@H]2[C@@]3(C)C(=O)CCC(C)(C)[C@@H]3CC[C@@]2(C)O1 |  | > 50 µM | Not Active |
| COc1cc([C@@H]2Oc3c(OC)cc(/C=C/COC(=O)CC(C)C)cc3[C@H]2COC(=O)CC(C)C)ccc1O | > 20 µM |  |  |
| C=C[C@@](C)(OC(C)=O)[C@@H]1C[C@@H]2[C@@]3(C)[C@@H](O)CCC(C)(C)[C@@H]3CC[C@@]2(C)O1 | 7.3 µM | > 50 µM |  |
| COc1cc2c(C)cccc2ccc1=O | > 20 µM | > 50 µM |  |
| C[C@@H]1CC[C@H]2[C@@H](C)C(=O)O[C@@H]3O[C@@]4(C)CC[C@@H]1[C@]32OO4 [ARTEMISININ] | 0.0085 µM |  |  |
